From ChEMBL document CHEMBL4393712, “Discovery of chalcone-modified estradiol analogs as antitumour agents that Inhibit tumour angiogenesis and epithelial to mesenchymal transition” (Eur J Med Chem, 2019)
Activity calls are given as the source filed them. The rule behind the calls is not given here.

Experiments:
MGC-803 = assay: Antitumour activity against human MGC803 cells assessed as cell growth inhibition measured after 72 hrs by SRB assay; type: functional, cell-based; settings: MGC-803, 72 h
How it was run: (§1)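 Exponentially growing cells trypsinized, seeded at 5 × 10^4 cells/mL in 96-well plates, cultured overnight, then exposed to compounds for 72 h. Cells fixed with 10% TCA 1 h, stained with SRB 15 min, dye dissolved in Tris-HCl, absorbance read; 50% growth-inhibitory concentration calculated.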

SMMC-7721 = assay: Antitumour activity against human SMMC7721 cells assessed as cell growth inhibition measured after 72 hrs by SRB assay; type: functional, cell-based; settings: SMMC-7721, 72 h; how it was run: as §1
ECa-109 cell line = assay: Antitumour activity against human EC109 cells assessed as cell growth inhibition measured after 72 hrs by SRB assay; type: functional, cell-based; settings: ECa-109, 72 h; how it was run: as §1
B16 = assay: Antitumour activity against mouse B16 cells assessed as cell growth inhibition measured after 72 hrs by SRB assay; type: functional, cell-based; settings: B16, 72 h; how it was run: as §1
A549 = assay: Antitumour activity against human A549 cells assessed as cell growth inhibition measured after 72 hrs by SRB assay; type: functional, cell-based; settings: A549, 72 h; how it was run: as §1
SK-N-SH = assay: Antitumour activity against human SK-N-SH cells assessed as cell growth inhibition measured after 72 hrs by SRB assay; type: functional, cell-based; how it was run: as §1
Chorioallantoic membrane = assay: Antiangiogenic activity in chicken chorioallantoic membrane assessed as reduction in neovascularization at 50 ug/ml measured after 72 hrs by CAM assay; type: functional; settings: Gallus gallus
How it was run: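 Fertilized chicken eggs incubated 6 days at 37 °C; shell windowed and CAM treated (compounds and controls at […] as printed; saline vehicle control). Eggs re-incubated humidified; membranes fixed and harvested after 72 h. Angiogenesis scored by counting blood vessels and imaging neovascular zones; ten eggs per group.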

[1] = Solubility of the compound in water; type: physicochemical; settings: buffer
HEK293 = assay: Cytotoxicity against human HEK293 cells measured after 48 to 72 hrs by MTT assay; type: cell-based
How it was run: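 Cells seeded at 3 × 10^3 per well in 96-well plates, incubated overnight, then given fresh medium with a range of drug concentrations for 48 h or 72 h. MTT added (final 500 µg/mL) for 4 h, formazan dissolved in DMSO, absorbance at 570 nm; IC50 derived. Mean ± SD of 3 independent tests.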

HeLa = assay: Antiproliferative activity against human HeLa cells measured after 72 hrs by MTT assay; type: functional, cell-based
RPMI-8226 = assay: Anticancer activity against human RPMI8226 cells measured after 48 hrs by SRB assay; type: functional; settings: RPMI-8226, 48 h
SR = assay: Anticancer activity against human SR cells measured after 48 hrs by SRB assay; type: functional
K562 = assay: Anticancer activity against human K562 cells measured after 48 hrs by SRB assay; type: functional; settings: K562, 48 h
CCRF-CEM = assay: Anticancer activity against human CCRF-CEM cells measured after 48 hrs by SRB assay; type: functional
MDA-MB-231 = assay: Antiproliferative activity against human MDA-MB-231 cells measured after 72 hrs by MTT assay; type: functional, cell-based; settings: MDA-MB-231, 72 h
MCF7 = assay: Antiproliferative activity against human MCF7 cells measured after 72 hrs by MTT assay; type: functional, cell-based; settings: MCF7, 72 h
U-251 = assay: Antiproliferative activity against human U251 cells measured after 48 hrs by SRB assay; type: functional; settings: U-251, 48 h
NCI-H460 = assay: Antiproliferative activity against human NCI-H460 cells measured after 48 hrs by SRB assay; type: functional; settings: NCI-H460, 48 h
MDA-MB-435 = assay: Antiproliferative activity against human MDA-MB-435 cells measured after 48 hrs by SRB assay; type: functional; settings: MDA-MB-435, 48 h
HCT-116 = assay: Antiproliferative activity against human HCT116 cells measured after 48 hrs by SRB assay; type: functional; settings: HCT-116, 48 h

SMILES	IC50 (MGC-803) [µM]	IC50 (SMMC-7721) [µM]	IC50 (B16) [µM]	IC50 (A549) [µM]	IC50 (SK-N-SH) [µM]	solubility [1]	IC50 (ECa-109 cell line) [µM]	IC50 (HEK293) [µM]	also measured
COc1cc2c(cc1O)CC[C@@H]1[C@@H]2CC[C@]2(C)C(=O)/C(=C/c3cccc([N+](=O)[O-])c3)C[C@@H]12	12.7	8.1	6.7	21.2	24.5	Soluble	23.3		
COc1cc2c(cc1O)CC[C@@H]1[C@@H]2CC[C@]2(C)C(=O)/C(=C/c3cccc(Cl)c3)C[C@@H]12	12.3	16.9	10.1	22.6	21	Soluble	24.3	77.1	inhibition (Chorioallantoic membrane): Active
C[C@]12CC[C@@H]3c4ccc(O)cc4CC[C@H]3[C@@H]1C/C(=N\O)C2=O									IC50 (HeLa): 4.41 µM
COc1cc2c(cc1O)CC[C@@H]1[C@@H]2CC[C@]2(C)C(=O)/C(=C/c3ccc(Cl)cc3Cl)C[C@@H]12	15.8	1.7	16.5	15.5	17.8		15.3		
COc1cc2c(cc1O)CC[C@@H]1[C@@H]2CC[C@]2(C)C(=O)/C(=C/c3cc(OC)c(OC)c(OC)c3)C[C@@H]12	18.7	2.8	18.8	14.5	14.3		13.9		
CN1CCN(C(=O)COc2ccc(/C=C3\C[C@H]4[C@@H]5CC=C6CC(Cl)CC[C@]6(C)[C@H]5CC[C@]4(C)C3=O)cc2)CC1 (some centres undefined)									GI50 (RPMI-8226): 6.9 µM; GI50 (SR): 1790 nM; GI50 (K562): 2610 nM; GI50 (CCRF-CEM): 3.94 µM
COc1cc2c(cc1O)CC[C@@H]1[C@@H]2CC[C@]2(C)C(=O)/C(=C/c3cccc(OC)c3OC)C[C@@H]12	18.3	8.6	12.7	20.4	18.2	Soluble	10.5	51	
C[C@]12CC[C@H]3[C@@H](CCC4=CC(=O)CC[C@@]43C)[C@@H]1CC[C@@H]2C(=O)/C=C/c1ccc(F)cc1									IC50 (MDA-MB-231): 2000 nM; IC50 (MCF7): 2000 nM
C=C1CC[C@H]2[C@@H]3CCc4cc(O)c(/C=C/C(=O)c5cc(OC)c(OC)c(OC)c5)cc4[C@H]3CC[C@]12C									GI50 (U-251): 1400 nM; GI50 (NCI-H460): 2600 nM; GI50 (MDA-MB-435): 1600 nM; GI50 (HCT-116): 1600 nM
COc1cc2c(cc1O)CC[C@@H]1[C@@H]2CC[C@]2(C)C(=O)/C(=C/c3cc(F)cc(F)c3)C[C@@H]12	10.7	5.1	14.2	15	8		16.2		
COc1cc2c(cc1O)CC[C@@H]1[C@@H]2CC[C@]2(C)C(=O)/C(=C/c3ccc(S(C)(=O)=O)cc3)C[C@@H]12	10.5	37.3	7.7	5.9	20.5		18.2	> 100	

Further lines, with some results ahead:

IC50 (MGC-803) [µM]	IC50 (SMMC-7721) [µM]	IC50 (B16) [µM]	IC50 (A549) [µM]	IC50 (SK-N-SH) [µM]	solubility [1]	SMILES	IC50 (ECa-109 cell line) [µM]	IC50 (HEK293) [µM]	also measured
20.5	20.8	6	53	20.1		COc1cc2c(cc1O)CC[C@@H]1[C@@H]2CC[C@]2(C)C(=O)/C(=C/c3ccc(C)cc3)C[C@@H]12	22.5		
13.5	8.2	16.8	25.3	27	Soluble	COc1cc2c(cc1O)CC[C@@H]1[C@@H]2CC[C@]2(C)C(=O)/C(=C/c3ccc(F)cc3)C[C@@H]12	19.9	87.8	inhibition (Chorioallantoic membrane): Active
8	6.3	12.4	10.9	10.3		C[C@]12CC[C@@H]3c4cc(C(=O)/C=C/c5cccc(Cl)c5)c(O)cc4CC[C@H]3[C@@H]1CC[C@@H]2O	8.5		
17.7	17.2	17.8	19.4	22.4		COc1cc2c(cc1O)CC[C@@H]1[C@@H]2CC[C@]2(C)C(=O)/C(=C/c3ccccc3)C[C@@H]12	22.8		
15.7	44.9	15.3	12.1	15		C[C@]12CC[C@@H]3c4cc(C(=O)/C=C/c5ccc(Cl)cc5)c(O)cc4CC[C@H]3[C@@H]1CC[C@@H]2O	14		
14.1	0.1	2.6	39.4	42	Soluble	COc1cc2c(cc1O)CC[C@@H]1[C@@H]2CC[C@]2(C)C(=O)/C(=C/c3ccc(Br)cc3)C[C@@H]12	17.6	48.9	inhibition (Chorioallantoic membrane): Active
> 128	> 128	> 128	52.6	> 128	Soluble	C[C@]12CC[C@@H]3c4cc(C(=O)/C=C/c5ccc(OCc6ccccc6)cc5)c(O)cc4CC[C@H]3[C@@H]1CC[C@@H]2O	> 128	> 100	inhibition (Chorioallantoic membrane): Active
4	26.1	8.9	5.5	4.5	Soluble	COc1cccc(/C=C/C(=O)c2cc3c(cc2O)CC[C@@H]2[C@@H]3CC[C@]3(C)[C@@H](O)CC[C@@H]23)c1	5.6	13.1	inhibition (Chorioallantoic membrane): Active
12.2	16.1	17.4	8.6	18.9		COc1ccc(/C=C/C(=O)c2cc3c(cc2O)CC[C@@H]2[C@@H]3CC[C@]3(C)[C@@H](O)CC[C@@H]23)cc1	18.2		
12.5	14.5	13.1	13.7	22.7		C[C@]12CC[C@@H]3c4cc(C(=O)/C=C/c5ccc(Cl)cc5Cl)c(O)cc4CC[C@H]3[C@@H]1CC[C@@H]2O	19.4		
9.8	0.6	16.5	5.9	22.2		COc1ccccc1/C=C/C(=O)c1cc2c(cc1O)CC[C@@H]1[C@@H]2CC[C@]2(C)[C@@H](O)CC[C@@H]12	26.5		
8.3	11.3	15.9	15.5	16.4		C[C@]12CC[C@@H]3c4cc(C(=O)/C=C/c5ccccc5Cl)c(O)cc4CC[C@H]3[C@@H]1CC[C@@H]2O	13.2		
